# In the library only some 1.7% were active in any assay of this set; here they are far more common.
# A3G deaminase: blocks human APOBEC3G single-stranded DNA deamination. Q9HC16. recombinant A3G, ssDNA deamination FAM/TAMRA fluorescence. inhibition, % at 20 µM. 330,000 compounds, 0.28% hits. AID 493012;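 active means inhibition of at least 40% at 20 µM, with no more than 30% in the related APOBEC3A deaminase screen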;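 further: plate controls were DMSO wells with A3G for no effect and wells lacking A3G enzyme for full effect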
# CAL PDZ FP-1: blocks peptide binding to human CAL PDZ domain | Q9HD26 | purified CAL PDZ, TMR-peptide fluorescence polarization, 1 h | inhibition, % at 20 µM | 330,000 compounds, 0.02% hits;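 active means highest replicate inhibition of at least 40%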;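 further: plate controls were DMSO neutral control wells for no effect and unlabeled competitor peptide control wells for full effect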
#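 Assay system – tagged CAL PDZ protein CerCALP, purified · Timing – 1 h at RT · Compound – single point, 20 µM · Measured by – fluorescence polarization from S- and P-plane intensities, G-factor corrected · Evaluation – inhibition from polarization loss · Probe or stimulus – TMR reporter peptide T*-PRC34 · Buffer or medium – pH 7.4 phosphate-saline buffer, reducing agent, detergent, IgG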
# C-LANA FP: KSHV C-LANA DNA binding inhibition; MBP-C-LANA/FAM-LBS DNA binding, fluorescence polarization; inhibition, % at 9 µM; 340,000 compounds, 0.078% hits; AID 504423;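 active means highest replicate inhibition at or above 60% at 9 µM, even if other replicates fall short; inactive means all replicates below 60% inhibition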;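 further: 0% = neutral control wells and 100% = 4 µM acridine orange control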
# Keap1-Nrf2 PPI: Keap1-Nrf2 (human) interaction inhibition. 340,000 compounds, 0.15% hits. inhibition, % at 9.4 µM. Keap1 Kelch-Nrf2 peptide fluorescence polarization, 1536-well. Q14145; in the data active means inhibition above about 12%;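 further: human Keap1 Kelch domain with fluorescein labeled Nrf2 9mer peptide probe; 0% = neutral control wells and 100% = peptide positive control; higher means more block of Keap1 binding to Nrf2 peptide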
# Target sequence (Q14145 whole entry, looked up, the tested form may be a part): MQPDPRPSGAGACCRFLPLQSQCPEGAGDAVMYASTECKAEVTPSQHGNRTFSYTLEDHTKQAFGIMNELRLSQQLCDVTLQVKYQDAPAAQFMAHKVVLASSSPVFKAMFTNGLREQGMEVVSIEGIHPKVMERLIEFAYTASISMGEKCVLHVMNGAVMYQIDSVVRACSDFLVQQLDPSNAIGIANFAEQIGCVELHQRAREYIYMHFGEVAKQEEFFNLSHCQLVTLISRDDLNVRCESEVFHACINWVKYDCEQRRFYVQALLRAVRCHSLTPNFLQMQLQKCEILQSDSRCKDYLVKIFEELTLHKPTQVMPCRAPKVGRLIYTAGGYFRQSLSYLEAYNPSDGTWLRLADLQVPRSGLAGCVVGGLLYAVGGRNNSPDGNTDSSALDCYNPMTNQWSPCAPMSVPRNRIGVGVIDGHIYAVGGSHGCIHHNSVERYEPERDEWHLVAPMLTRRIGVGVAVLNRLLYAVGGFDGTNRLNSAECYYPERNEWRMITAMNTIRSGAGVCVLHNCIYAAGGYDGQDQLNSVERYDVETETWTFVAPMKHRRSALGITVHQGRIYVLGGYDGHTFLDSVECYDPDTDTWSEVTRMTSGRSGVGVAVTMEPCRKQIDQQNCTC
# APOBEC3A inh: inhibitors of human APOBEC3A DNA deaminase. P31941. recombinant A3A, FAM/TAMRA ssDNA deamination fluorescence. inhibition, % at 20 µM. 330,000 compounds, 0.41% hits;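 active means at least 40% inhibition at 20 µM here, with at most 30% in a related deaminase screen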;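 further: plate controls were A3A with DMSO for no effect and wells lacking A3A enzyme for full effect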
# CAL PDZ FP-2: blocks peptide binding to the human CAL PDZ domain; 300,000 compounds, 0.92% hits; Q9HD26; inhibition, % at 24.9 µM; AID 602252; purified CAL PDZ, TMR-peptide fluorescence polarization, 1 h;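 active means mean inhibition of at least 30% with at least half of replicates also reaching 30%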;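 further: 0% = DMSO neutral control and 100% = excess unlabeled competitor peptide PRC23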
# Active calls of the source: *; · = no result given; + = active, no number.
SMILES,A3G deaminase,CAL PDZ FP-1,C-LANA FP,Keap1-Nrf2 PPI,APOBEC3A inh,CAL PDZ FP-2
CCC(C)NC(=O)CC(c1ccccc1)c1cc(C)ccc1O (centres undefined),-1.8,-0.7,-2.2,-1.6,-2.1,33.9*
Cc1cc(C)cc(OCC(=O)N(C)CC(=O)Nc2ccc(N3CCOCC3)cc2)c1,-8.6,-3.2,-1.0,-0.1,-2.8,-5.1
COc1cc(NS(=O)(=O)c2ccc(C)cc2)c2ncccc2c1,-3.9,0.0,-1.5,-6.5,-2.4,-1.8
CC(=O)N(c1ccc(C)cc1)S(=O)(=O)c1ccc(Cl)cc1,-6.8,-0.9,1.2,-2.7,0.9,45.9*
Cc1cccc(-n2nc(C)c3c2NC2=C(C(=O)CCC2)C3c2ccccn2)c1 (centres undefined),4.2,·,-1.5,1.0,-1.6,79.2*
Cc1cc(N)n(-c2ccc(S(N)(=O)=O)cc2[N+](=O)[O-])n1,0.4,-1.1,2.0,4.2,-2.8,76.1*
OC(c1ccccc1)C(NCCNCc1ccccc1)c1ccccc1 (centres undefined),·,-0.4,1.1,4.6,·,164.9*
CCCCn1c(N)c(N(CCC(C)C)C(=O)CSc2nncn2-c2ccccc2)c(=O)[nH]c1=O,-7.9,-0.5,-3.0,-4.4,2.4,47.6*
C=CCOc1ccc(/C=C/C(=O)OCC(=O)N2CCN(S(=O)(=O)c3ccc(C)cc3C)CC2)cc1,·,-0.3,0.1,3.6,·,47.1*
O=C(Nc1cc(Cl)cc(Cl)c1)c1cccnc1,-0.9,-1.0,-0.7,2.5,-1.4,-3.2
COc1cc2cc(C(=O)N3CCOCC3)cc(-c3ccc(C)cc3)c2cc1OC,-5.2,·,-1.5,0.8,1.0,-2.8
CCN(CC)CCCN1C(=O)C(O)=C(C(=O)c2ccco2)C1c1ccc(OC(C)C)cc1 (centres undefined),-3.6,-1.8,0.4,-2.2,-2.2,87.8*
COC(=O)c1c(NC(=O)Cc2ccc(OC)c(S(=O)(=O)N3CCOCC3)c2)sc(C)c1C,-3.3,-0.6,·,·,-1.0,-3.0
O=C1CSC(c2ccccc2[N+](=O)[O-])N1CCc1ccccc1 (centres undefined),-3.0,-0.3,0.8,-0.8,0.7,69.9*
CN(C)c1ccc(/C=C/c2cc[n+](C)cc2)cc1,10.7,-1.5,-13.5,-26.9,38.8,-22.8
CC(=O)c1ccccc1NS(=O)(=O)c1cccc2nonc12,1.8,-2.1,-2.0,-3.8,0.8,-0.7
N#C/C(=C\c1ccc(O)c(O)c1)C(=O)N1CCCC1,2.0,0.4,1.8,-3.2,0.3,·
O=C(Cc1ccccc1[N+](=O)[O-])N1CCc2ccccc2C1,-0.9,0.9,0.2,-0.6,-2.4,-7.2
O=C1NC(=O)C2(CCCCC2)N1,·,0.4,0.3,1.2,·,-3.4
Cc1ccc(S(=O)(=O)c2nc(NN(C)C)sc2Cl)cc1,-2.0,8.9,2.7,1.3,-3.3,120.5*
Cc1cc(C)c(S(=O)(=O)N(C)CC(=O)NCCN2CCOCC2)c(C)c1,0.4,-0.5,-1.0,3.5,-4.0,31.0*
CCn1c(C(=O)O)c(CC(=O)Nc2cccc(C(F)(F)F)c2)c2ccccc21,-6.9,-0.2,-1.1,3.8,-1.8,-2.9
CN(C(=O)c1ccccc1F)C(c1ccccc1)c1ccccc1,-10.1,-0.4,0.3,5.3,-2.7,41.7*
CCn1c(-c2ccco2)n[nH]c1=S,29.2,-0.9,-0.2,-2.6,-3.4,0.8
Cc1cc(NC(=O)CSc2nc(-c3ccccc3Cl)nc3c2c(=O)n(C)c(=O)n3C)no1,-3.8,-0.9,-0.7,1.0,-0.5,-2.3
SMILES,A3G deaminase,CAL PDZ FP-1,C-LANA FP,Keap1-Nrf2 PPI,APOBEC3A inh,CAL PDZ FP-2
CC(C)(C)c1ccc(C(=O)NNc2ncccc2-n2cccc2)cc1,-5.5,0.2,0.9,-5.3,-4.4,169.5*
Cc1noc(C)c1-c1nc(CSc2ccccc2)no1,-5.3,0.4,90.5*,-2.3,-2.2,0.0
COc1ccc(NC(C)=O)cc1NC(=O)C1CCCN1C(=O)c1cccs1 (centres undefined),-10.1,-0.6,-1.6,2.6,-2.8,48.1*
Cc1cc(SCc2cccc(Cl)c2)nc(=O)[nH]1,-1.5,-1.7,-0.1,-2.0,-0.5,54.9*
CCOC(=O)CC(=O)Nc1ncnc2c1C(c1ccccc1)c1c(ccc3ccccc13)O2 (centres undefined),-8.7,6.7,-1.0,-0.3,-4.2,0.5
OC1(c2ccc3ccccc3c2)CCN(Cc2ccccc2)C1 (centres undefined),-5.8,-1.1,1.4,-3.9,-5.0,38.2*
O=C(CCc1c[nH]c2ccccc12)NCCc1ccccc1,-8.2,-0.9,-0.4,0.0,-2.0,-3.0
O=C(COc1cc(Cl)ccc1Cl)Nc1nnc(C2CC2)s1,-11.2,-0.5,-0.1,1.5,0.1,37.3*
c1cc2c(cc1Cn1cnnn1)OCO2,-2.7,-1.6,0.8,-2.3,-0.9,62.4*
CCc1sc(C(=O)Nc2cc(S(=O)(=O)N3CCOCC3)ccc2OC)cc1C,-7.5,0.2,0.2,-2.9,-2.0,·
O=[N+]([O-])c1cccc(CP(=O)(c2ccccc2)c2ccccc2)c1,-4.9,0.1,-1.7,0.5,-1.2,60.2*
Cc1ccc(/C=C2/CNC/C(=C/c3ccc(C)cc3)C2=O)cc1,·,-0.3,1.9,-0.4,·,38.8*
C=CCNCCOCCOc1ccc(C)cc1Br,-7.2,-1.1,0.7,-6.2,-6.9,31.9*
COCCCNC(=S)N(CCCO)Cc1cc2cc3c(cc2[nH]c1=O)OCCO3,-7.1,-0.4,1.2,4.5,-4.2,41.7*
CS(=O)(=O)c1cccc(-c2csc(N3CCC(C(N)=O)CC3)n2)c1,-8.2,-1.1,-0.9,-1.8,-3.5,-3.0
CCOc1ccccc1CN(Cc1ccco1)S(=O)(=O)c1ccc(-n2cnnn2)c(OC)c1,·,-0.2,0.7,0.9,·,-4.2
Cc1ccc2c(c1C)NC(C(=O)O)C1CC=CC21 (centres undefined),85.3,0.3,3.0,6.6,95.7,-4.8
Cc1cc(C)cc(NC(=O)CS(=O)(=O)c2cccc3nsnc23)c1,-9.7,-2.0,0.7,-0.6,-3.4,-4.3
O=C(Cc1ccccc1)NCc1ccc2c(c1)OCO2,3.9,0.4,2.4,-5.9,2.1,0.0
COc1cccc(NC(=O)COC(=O)C2CC(=O)N(c3ccc(C)cc3)C2)c1 (centres undefined),3.4,0.8,-2.9,-1.3,3.7,4.3
CCC1(CC)NC(=O)N(CC(=O)OCC(=O)c2ccccc2OC)C1=O,-1.9,-2.0,0.1,-0.6,0.7,-1.2
Cc1ccc(/C=C2\CCOC2=O)cc1,-6.9,-0.7,-2.2,0.4,-1.4,-2.0
Cc1ccsc1C(=O)N/N=C/C=C/c1ccccc1[N+](=O)[O-],-1.0,-1.4,-1.0,-2.1,3.2,79.3*
